# Assay results published in ChEMBL document CHEMBL3856259, “Evaluation of canthinone alkaloids as cerebral protective agents” (Bioorg Med Chem Lett, 2016).
# Activity calls are given as the source filed them. No cut-off for these calls is given here.
# Columns and labels:
# [1] = system: Meriones unguiculatus; assay: Cerebral protective activity in cerebral ischemia-induced Mongolian gerbil assessed as passive avoidance test value at 100 mg/kg, po pretreated for 30 mins followed by bilateral ligation-induced ischemia for 5 mins measured on day 1 post 3 days ischemia induction relative to control; format: functional
# [2] = system: Meriones unguiculatus; assay: Cerebral protective activity in anesthetized cerebral ischemia-induced Mongolian gerbil hippocampus assessed as protective values on density of surviving neurons in CA1 subfields of hippocampus at 100 mg/kg, po pretreated for 30 mins followed by bilateral ligation-induced ischemia for 5 mins measured on day 1 post 3 days ischemia induction by hematoxylin and eosin staining based microscopic analysis relative to control; format: functional
# [3] = system: Meriones unguiculatus; assay: Cerebral protective activity against kainic acid-induced neuronal necrosis in po dosed Mongolian gerbil administered after kainic acid injection; format: functional, organism-based
# Procedure, shortened: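 Male Mongolian gerbils (n = 10), fasted overnight, given atropine (5.0 µg/animal) and pentobarbital anesthesia (40 mg/kg ip). Kainic acid in saline at pH 7.4 (0.2 µL of 1.0 µg/µL) infused stereotaxically into right hippocampal CA3 over 4.0 min. Drug dosed orally after the lesion. Perfusion-fixed 4 days later. Surviving CA1 neuron density (/mm) scored. Mean ± SEM.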
# [4] = system: Meriones unguiculatus; assay: Cerebral protective activity in cerebral ischemia-induced Mongolian gerbil assessed as reduction in neuronal cell death in CA1 subfields of hippocampus at 30 mg/kg, po administered twice at 3 and 6 hrs after cerebral ischemia induction; format: functional, organism-based
# Procedure, shortened: (§1)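 Gerbils (n = 10) subjected to bilateral carotid ligation ischemia, then given 30 mg/kg orally at 3 h or at 3 h and 6 h after ischemia. Brains perfusion-fixed in 10% neutral formalin and paraffin-embedded. 5-µm coronal sections stained with H&E. Surviving CA1 hippocampal neurons counted (/mm). Mean ± SEM, Student's t-test.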
# [5] = system: Meriones unguiculatus; assay: Cerebral protective activity in cerebral ischemia-induced Mongolian gerbil assessed as reduction in neuronal cell death at 30 mg/kg, po administered at 3hrs after cerebral ischemia induction; format: functional, organism-based; procedure, shortened: as §1
# [6] = Toxicity in Mongolian gerbil assessed as reduction in heart rate at 30 to 100 mg/kg, po; format: organism-based, Meriones unguiculatus; conditions: in vivo
# Procedure, shortened: (§2)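 Heart rate and mean systolic blood pressure recorded in gerbils after oral doses of 30 and 100 mg/kg.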
# [7] = Toxicity in Mongolian gerbil assessed as reduction in systolic blood pressure at 30 to 100 mg/kg, po; format: organism-based, Meriones unguiculatus; conditions: in vivo; procedure, shortened: as §2
# [8] = Toxicity in Mongolian gerbil assessed as effect on body temperature at 30 to 100 mg/kg, po; format: organism-based, Meriones unguiculatus; conditions: in vivo
# [9] = Toxicity in Mongolian gerbil assessed as locomotion-reducing effect at 30 to 100 mg/kg, po; format: organism-based, Meriones unguiculatus; conditions: in vivo
# [10] = system: Meriones unguiculatus; assay: Cerebral protective activity against ischemia in Mongolian gerbil assessed as reduction in 45Ca2+ accumulation in brain at 30 mg/kg, po administered after cerebral ischemia induction for 15 mins in presence of 45CaCl2 by autoradiographic analysis
Compound,Activity [1],Activity [2] [%],further results
Cn1ccc2c3n(c(=O)c(=O)cc1-3)c1ccccc21,>80%,84.6,–
COC(=O)c1nccc2c1[nH]c1ccccc12,<=40%,30.1,–
CCc1c2n(C)ccc3c-2n(c(=O)c1=O)c1ccccc31,<=40%,26.3,–
COc1c2n(C)ccc3c-2n(c(=O)c1=O)c1ccccc31,>80%,73.1,Activity [3]: Active; Activity [4]: Active; Activity [5]: Active; Activity [6]: Non-Toxic; Activity [7]: Non-Toxic; Activity [8]: Non-Toxic; Activity [9]: Non-Toxic; Activity [10]: Active
COc1c2n(C)ccc3c-2n(c(=O)c1=O)c1c(Br)cc(Br)cc31,<=40%,-8.1,–
Cn1ccc2c3n(c(=O)c(=O)cc1-3)c1c(Br)cc(Br)cc21,<=40%,3,–
COc1c(OC)c2c3c(cc(=O)n2C)c2ccccc2n3c1=O,<=40%,24.3,–
CC[C@@H]1N[C@H](C(=O)O)Cc2c1[nH]c1ccccc21,<=40%,10.9,–
COc1c2n(C)ccc3c-2n(c(=O)c1=O)c1ccc(Br)cc31,<=40%,-0.8,–
CCn1ccc2c3n(c(=O)c(=O)c(OC)c1-3)c1ccccc21,<=40%,46.2,–
Cn1c(=O)cc2c3ccccc3n3c(=O)ccc1c23,<=40%,10.6,–
CCn1ccc2c3n(c(=O)c(=O)cc1-3)c1ccccc21,<=40%,92.3,–
C[C@@H]1N[C@H](C(=O)O)Cc2c1[nH]c1ccccc21,<=40%,-13.6,–
[O-][n+]1ccc2c(c1)[nH]c1ccccc12,<=40%,13.8,–
COc1c(OC)c2nc(O)cc3c4ccccc4n(c1=O)c23,<=40%,2.8,–
"COc1c(OC)c2nccc3c4ccccc4n(c1=O)c23 [4,5-DIMETHOXYCANTHIN-6-ONE]",<=40%,20.8,–
COC(=O)[C@@H]1Cc2c([nH]c3ccccc23)[C@H](C)N1,<=40%,18.6,–
COc1c(O)c(=O)n2c3ccccc3c3cc(O)nc1c32,<=40%,26.2,–
Cc1c2[nH]c3ccccc3c2cc[n+]1[O-],<=40%,14.2,–
Cn1ccc2c3n(c(=O)c(=O)cc1-3)c1ccc(Br)cc21,<=40%,27.3,–
COc1ccc2c3ccn(C)c4cc(=O)c(=O)n(c3-4)c2c1,>=40 - 60%,53.8,–
COc1c(O)c(=O)n2c3ccccc3c3ccnc1c32,<=40%,13.9,–
